In series [1] the target is T1, Cannabinoid receptor 1 (Homo sapiens, UniProt P21554). The experiment in a line: Displacement of [3H]CP-55940 from human CB1 receptor expressed in HEK cells. Type of series: cell-based, HEK293. The gist of the method:
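Membranes from HEK 293 cells expressing human CB-1, suspended in ice-cold 50 mM Tris pH 7.4, 2.5 mM EDTA, 5 mM MgCl2, 0.1% fatty acid free BSA; 3.3 µg protein incubated with 0.3 nM [3H]CP 55940 and graded compound, 30 °C, 90 min with shaking, triplicate. Nonspecific binding defined with 10 µM WIN 55212-2; filtration through GF/C, scintillation counting; Ki via Cheng–Prusoff from nonlinear-regression IC50.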

A short description of series [2]: Cmax in Wistar rat at 10 mg/kg, po. Further details: dose 10 mg/kg, route oral. Type of series: ADME, organism-based. The settings on record: in vivo. The procedure, abridged:
(§1)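 Male Wistar rats, single oral dose of 10 mg/kg. Plasma exposure measured as Cmax and as AUC over 0–2 h.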

Series [3] has as its target T1, Cannabinoid receptor 1. The experiment in a line: Antagonist activity at CB1 receptor. Type of series: functional.
In another series the target is Cannabinoid receptor 2 (Homo sapiens, UniProt P34972). The experiment in a line: Displacement of [3H]CP-55940 from human CB2 receptor expressed in HEK cells. Type of series: cell-based, HEK293. The gist of the method: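 Membranes from HEK 293 cells expressing human CB-2, in ice-cold 50 mM Tris pH 7.4, 2.5 mM EDTA, 5 mM MgCl2, 0.1% fatty-acid-free BSA. 3.3 µg protein with 0.3 nM [3H]CP 55940 and varying competitor, triplicate, 30 °C for 90 min with shaking. Nonspecific binding with 10 µM WIN 55212-2. Filtration onto GF/C, scintillation counting; Ki from IC50 by Cheng–Prusoff.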
On the technique in general: In a radioligand displacement assay an active substance lowers the binding of a labelled ligand.

Series [4] deals with Rattus norvegicus. The experiment in a line: Reduction in body weight in genetically obese Zucker rat at 5 mg/kg, po qd. Format: functional. Further details: scale not given: the % may be the effect or the level left. The procedure, abridged: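 Zucker fa/fa rats, single-housed on grid floors, sham-dosed with vehicle for at least 5 days, then weight-matched on 2-day baseline. Daily oral dosing at 5 mg/kg, 2 mL/kg, in PEG/methanesulfonic acid (80:20) before the nocturnal feeding phase. Body weight recorded daily over 9 days; mean ± SEM, 9–10 rats/group.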

Series [5] concerns Rattus norvegicus. The experiment in a line: Reduction in food intake in fasted-refed Wistar rat at 10 mg/kg, po after 4 hrs. Format: functional. Further details: scale not given: the % may be the effect or the level left. The procedure, abridged:
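Wistar rats fasted overnight (18 h), then given vehicle or compound orally at 10 mg/kg as a suspension in 30% cyclodextrin, 2 mL/kg, 1 h before re-feeding. Cumulative food intake from pre-weighed jars at 30, 60, 90, 180 and 240 min.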

The nature of series [6]: AUC ( 0 to 2 hrs) in Wistar rat at 10 mg/kg, po. Further details: time < 2 hr, dose 10 mg/kg, route oral. Format: ADME, organism-based. The note with it: plasma. The procedure, abridged:
as §1

We go through 35 compounds from ChEMBL document CHEMBL1143786, “Constrained analogs of CB-1 antagonists: 1,5,6,7-Tetrahydro-4H-pyrrolo[3,2-c]pyridine-4-one derivatives” (Bioorg Med Chem Lett, 2007).

Chain of Cannabinoid receptor 2 (P34972 whole entry): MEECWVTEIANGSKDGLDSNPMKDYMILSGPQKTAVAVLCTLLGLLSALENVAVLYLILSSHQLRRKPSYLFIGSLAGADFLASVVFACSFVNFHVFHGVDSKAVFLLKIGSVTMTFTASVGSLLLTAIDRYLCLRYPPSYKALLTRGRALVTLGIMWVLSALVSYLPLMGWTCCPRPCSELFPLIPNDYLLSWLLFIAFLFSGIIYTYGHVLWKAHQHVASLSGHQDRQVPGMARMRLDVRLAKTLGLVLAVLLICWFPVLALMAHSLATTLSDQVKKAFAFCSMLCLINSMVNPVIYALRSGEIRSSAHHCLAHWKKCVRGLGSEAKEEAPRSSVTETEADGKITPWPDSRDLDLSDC
T1 sequence (P21554 whole entry): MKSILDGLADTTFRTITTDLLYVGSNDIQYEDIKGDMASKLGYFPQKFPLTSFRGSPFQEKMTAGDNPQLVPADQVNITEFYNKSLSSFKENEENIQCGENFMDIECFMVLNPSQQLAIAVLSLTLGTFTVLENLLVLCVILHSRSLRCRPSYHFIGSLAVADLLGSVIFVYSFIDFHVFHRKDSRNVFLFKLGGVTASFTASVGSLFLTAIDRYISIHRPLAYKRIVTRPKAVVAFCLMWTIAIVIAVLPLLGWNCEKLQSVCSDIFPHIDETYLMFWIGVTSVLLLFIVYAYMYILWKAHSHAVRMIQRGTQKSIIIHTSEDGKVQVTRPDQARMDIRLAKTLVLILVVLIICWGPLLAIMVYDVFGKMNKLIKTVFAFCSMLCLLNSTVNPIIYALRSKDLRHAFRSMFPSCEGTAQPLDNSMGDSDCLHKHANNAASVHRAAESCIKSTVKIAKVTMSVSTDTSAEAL

Regarding `COc1ccc(-c2c(C)c3c(n2-c2ccc(Cl)cc2Cl)CCN(C2CCCCC2)C3=O)cc1OC`, the Ki at Cannabinoid receptor 1 [1] worked out at 0.0055 µM. For the compound `Cc1c2c(n(-c3ccc(Cl)cc3)c1-c1ccc(Cl)cc1Cl)CCN(C1CCCCC1)C2=O`, the Ki on Cannabinoid receptor 1 [1] is > 2.5 µM. On Cannabinoid receptor 1 [1], `Cc1c2c(n(-c3ccc(Cl)cc3Cl)c1-c1ccco1)CCN(C1CCCCC1)C2=O` displayed an IC50 of 0.02 µM.

Consider `Cc1c2c(n(-c3ccc(Cl)cc3Cl)c1-c1ccc(C(F)(F)F)cc1)CCN(C1CCCCC1)C2=O`, for which, at Cannabinoid receptor 1 [1], the affinity corresponds to a Ki of 0.0041 µM.

Compound `Cc1cccc(-c2c(C)c3c(n2-c2ccc(Cl)cc2Cl)CCN(C2CCCCC2)C3=O)c1` came in with an IC50 on Cannabinoid receptor 1 [1] of 0.017 µM.

Consider `COc1ccc(-c2c(C)c3c(n2-c2ccc(Cl)cc2Cl)CCN(C2CCCCC2)C3=O)cc1`, for which affinity at Cannabinoid receptor 1 [1] was put at a Ki of 0.0079 µM. Consider `Cc1c2c(n(-c3ccc(Cl)cc3Cl)c1-c1ccc(Cl)cc1)CCN(C1CCCCC1)C2=O`, for which the Cmax in series [2] is < 50 nM. Further, the Kb at Cannabinoid receptor 1 [3] is 0.0065 µM. The Ki at Cannabinoid receptor 1 [1] is 0.0075 µM; at Cannabinoid receptor 2, 8.3 µM. On Cannabinoid receptor 1 [1], `Cc1c2c(n(-c3ccc(Cl)cc3Cl)c1-c1cccc(N)c1)CCN(C1CCCCC1)C2=O` displayed a Ki of 0.45 µM. With `Cc1c2c(n(-c3ccc(Cl)cc3Cl)c1-c1ccsc1)CCN(C1CCCCC1)C2=O`, the IC50 on Cannabinoid receptor 1 [1] was 0.037 µM. For `Cc1ccccc1-n1c2c(c(C)c1-c1ccc(C(F)(F)F)cc1)C(=O)N(C1CCCCC1)CC2`, on Cannabinoid receptor 1 [1], the IC50 was determined as 0.0093 µM. Consider `CSc1ccc(-c2c(C)c3c(n2-c2ccc(Cl)cc2Cl)CCN(C2CCCCC2)C3=O)cc1`, for which, at Cannabinoid receptor 1 [1], the Ki was > 2.5 µM. On to `Cc1c2c(n(-c3ccc(Cl)cc3Cl)c1-c1ccc3c(c1)OCO3)CCN(C1CCCCC1)C2=O`, for which the IC50 on Cannabinoid receptor 1 [1] was 0.012 µM. For `Cc1c2c(n(-c3ccc(Cl)cc3)c1-c1ccc(Cl)cc1)CCN(C1CCCCC1)C2=O`, the Ki at Cannabinoid receptor 1 [1] is > 2.5 µM. Consider `Cc1c(C(=O)NN2CCCCC2)nn(-c2ccc(Cl)cc2Cl)c1-c1ccc(Cl)cc1` [RIMONABANT], for which the Activity in the series on Rattus norvegicus [4] was -5.6%. Take `COc1ccc(-c2c(C)c3c(n2-c2ccccc2Cl)CCN(N2CCCCC2)C3=O)cc1`: the Cmax in series [2] amounted to 620 nM. The Ki was found to be 0.02 µM at Cannabinoid receptor 1 [1] and 0.85 µM on Cannabinoid receptor 2. The Activity is listed as 36% with Rattus norvegicus [5] and -3% in the series on Rattus norvegicus [4]. In series [6], this compound displayed an AUC(0-t) at 2 h of 0.58 µM·h.

With `C=Cc1ccc(-c2c(C)c3c(n2-c2ccc(Cl)cc2Cl)CCN(C2CCCCC2)C3=O)cc1`, at Cannabinoid receptor 1 [1], the Ki was determined as 0.0098 µM. Consider `Cc1c2c(n(-c3ccc(Cl)cc3Cl)c1-c1ccc(Cl)cc1)CCN(N1CCCCC1)C2=O`, for which the Kb on Cannabinoid receptor 1 [3] is 0.012 µM. For the same compound, the Ki came out at 0.0022 µM on Cannabinoid receptor 1 [1] and 1.3 µM on Cannabinoid receptor 2. On to `COc1ccc(-c2c(C)c3c(n2-c2ccccc2C)CCN(N2CCCCC2)C3=O)cc1`, for which, on Cannabinoid receptor 1 [1], the Ki was 0.074 µM. For `Cc1c2c(n(-c3ccc(Cl)cc3Cl)c1-c1ccc(C(=O)O)cc1)CCN(C1CCCCC1)C2=O`, on Cannabinoid receptor 1 [1], the Ki was > 2.5 µM.

On to `Cc1c2c(n(-c3ccc(Cl)cc3Cl)c1-c1ccc(F)cc1)CCN(C1CCCCC1)C2=O`, for which, at Cannabinoid receptor 1 [1], the affinity corresponds to a Ki of 0.006 µM. `Cc1c2c(n(-c3c(Cl)cccc3Cl)c1-c1ccc(Cl)cc1)CCN(C1CCCCC1)C2=O`: at Cannabinoid receptor 1 [1], the Ki is 0.2 µM. Still for that read-out and setting: the value for `COc1ccc(-c2c(C)c3c(n2-c2ccccc2Cl)CCN(C2CCCCC2)C3=O)cc1` was 0.0075 µM.

`Cc1c2c(n(-c3ccc(Cl)cc3Cl)c1-c1cccc(C(F)(F)F)c1)CCN(C1CCCCC1)C2=O` had an IC50 at Cannabinoid receptor 1 [1] of 0.067 µM. On the same count and under the same terms, the figure for `Cc1ccccc1-n1c2c(c(C)c1-c1ccc(F)cc1)C(=O)N(C1CCCCC1)CC2` is 0.04 µM. Turning to `Cc1c2c(n(-c3ccccc3Cl)c1-c1ccc(Cl)cc1)CCN(N1CCCCC1)C2=O`, the Ki turned out to be 0.0035 µM on Cannabinoid receptor 1 [1] and 1.1 µM at Cannabinoid receptor 2.

Take `Cc1c2c(n(-c3ccc(Cl)cc3Cl)c1-c1cccnc1)CCN(C1CCCCC1)C2=O`: on Cannabinoid receptor 1 [1], the Ki was 0.39 µM. As for `Cc1c2c(n(-c3ccc(Cl)cc3Cl)c1-c1ccccc1)CCN(C1CCCCC1)C2=O`, on Cannabinoid receptor 1 [1], the half-maximal inhibitory concentration (IC50) was determined as 0.016 µM.

`Cc1c2c(n(-c3ccc(Cl)cc3Cl)c1-c1ccc(N)cc1)CCN(C1CCCCC1)C2=O`: the Ki on Cannabinoid receptor 1 [1] is 0.92 µM. In the case of `COc1cccc(-c2c(C)c3c(n2-c2ccc(Cl)cc2Cl)CCN(C2CCCCC2)C3=O)c1`, at Cannabinoid receptor 1 [1], the IC50 worked out at 0.0068 µM. At Cannabinoid receptor 1 [1], `Cc1ccc(-c2c(C)c3c(n2-c2ccc(Cl)cc2Cl)CCN(C2CCCCC2)C3=O)cc1` returned a Ki of 0.01 µM. Turning to `Cc1c2c(n(-c3ccc(Cl)cc3Cl)c1-c1cccs1)CCN(C1CCCCC1)C2=O`, the half-inhibitory concentration (IC50) on Cannabinoid receptor 1 [1] came out at 0.019 µM. On the same count and under the same terms, the figure for `COc1ccc(-c2c(C)c3c(n2-c2ccccc2C)CCN(C2CCCCC2)C3=O)cc1` is 0.022 µM. With `Cc1cn(-c2ccc(Cl)cc2Cl)c2c1C(=O)N(C1CCCCC1)CC2`, the affinity on Cannabinoid receptor 1 [1], expressed as Ki, was 0.24 µM. Consider `Cc1c2c(n(-c3ccccc3Cl)c1-c1ccc(Cl)cc1)CCN(C1CCCCC1)C2=O`, for which, on Cannabinoid receptor 1 [1], the Ki worked out at 0.0028 µM. `Cc1c2c(n(-c3ccc(Cl)cc3Cl)c1-c1cc3ccccc3s1)CCN(C1CCCCC1)C2=O` displayed an IC50 on Cannabinoid receptor 1 [1] of 0.023 µM.

In general, Ki refers to a dissociation constant, usually derived from enzyme kinetics or from competition with a known ligand. A word on the IC50: it is the concentration that gives 50% inhibition. What is called Cmax is the maximum level reached in the sampled fluid or tissue. A word on the Kb: it is the equilibrium dissociation constant of an antagonist, usually derived from a functional assay. As usually defined, the AUC(0-t) is the area under the concentration-time curve up to a stated or last time point.
